From ChEMBL document CHEMBL1135616, “Synthesis of novel 4,1-benzoxazepine derivatives as squalene synthase inhibitors and their inhibition of cholesterol synthesis” (J Med Chem, 2002)

Legend:
Rattus norvegicus [1] = assay: In vivo inhibition of sterol synthesis in rats following 10 mg/kg p.o.; format: functional; conditions: for inhibition in vivo at 10 mg/kg: Rattus norvegicus, po
Method in brief: (§1)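 Oral dosing of 6-week-old male Wistar rats with test compound suspended in 0.5% methylcellulose. [14C]acetate (50 μCi/kg) given iv 1 h after the dose; animals killed 1 h later. Livers saponified and extracted with petroleum ether. Sterols precipitated with 0.5% digitonin in 50% ethanol (4 h, room temperature), then counted. Result is % inhibition vs control, mean ± SD (n = 6-10), Dunnett's test.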

Squalene synthase [2] = biological target: T1, Squalene synthase (Homo sapiens, UniProt P37268); assay: Inhibition of squalene synthase from human hepatoma cells (HepG2)
T1 sequence (P37268 whole entry): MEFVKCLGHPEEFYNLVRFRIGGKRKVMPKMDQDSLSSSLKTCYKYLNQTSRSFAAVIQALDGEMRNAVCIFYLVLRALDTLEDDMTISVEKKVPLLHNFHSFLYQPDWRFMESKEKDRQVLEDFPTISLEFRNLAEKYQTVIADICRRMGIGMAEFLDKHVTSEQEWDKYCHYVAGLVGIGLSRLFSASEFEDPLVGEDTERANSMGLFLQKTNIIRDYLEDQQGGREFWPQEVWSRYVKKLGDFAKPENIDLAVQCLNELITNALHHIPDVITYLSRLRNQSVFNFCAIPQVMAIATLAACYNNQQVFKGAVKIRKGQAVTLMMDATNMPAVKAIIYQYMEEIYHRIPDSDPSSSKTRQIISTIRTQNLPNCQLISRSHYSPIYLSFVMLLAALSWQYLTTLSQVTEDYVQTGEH
Method in brief: (§2)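 Enzyme source: microsomes from HepG2 cells grown in DMEM/10% FBS, sonicated in phosphate/nicotinamide/MgCl2 buffer. Reaction contained 5 µM [1-3H]FPP, 1 mM NADPH, 5 mM MgCl2, 6 mM glutathione, 100 mM potassium phosphate pH 7.4, 2% DMSO final, 0.8 µg protein. Run 45 min at 37 °C. Chloroform-extracted [3H]squalene counted. IC50 from one run in duplicate.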

Squalene synthase [3] = biological target: T1, Squalene synthase; assay: Inhibitory activity against squalene synthase derived from human hepatoma cells (HepG2); method in brief: as §2
Rattus norvegicus [4] = organism: Rattus norvegicus; assay: Concentration required for 50% inhibitory activity against cholesterol synthesis in rat liver; format: functional
Method in brief: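 In vivo hepatic sterol synthesis in 6-week-old male Wistar rats. Oral doses of 1, 3 and 10 mg/kg in 0.5% methylcellulose. [14C]acetate (50 μCi/kg) iv 1 h post-dose; killed 1 h later. Radioactivity of digitonin-precipitable liver sterols measured. ED50 is the oral dose giving 50% inhibition of sterol synthesis.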

Rattus norvegicus [5] = assay: Compound at a dose of 1 mg/kg was administered orally to 6 week old male Wistar rats and was evaluated for the inhibition of sterol synthesis; format: functional; conditions: route oral; method in brief: as §1
Rattus norvegicus [6] = assay: Compound at a dose of 3 mg/kg was administered orally to 6 week old male Wistar rats and was evaluated for the inhibition of sterol synthesis; format: functional; conditions: route oral; method in brief: as §1
Rattus norvegicus [7] = assay: Compound was evaluated in vivo for its inhibitory activity against cholesterol synthesis in rat liver; format: functional; method in brief: as §1
Rattus norvegicus [8] = assay: Compound at a dose of 3 mg/kg was dministered orally to 6 week old male Wistar rats and was evaluated for the inhibition of terol synthesis; format: functional; conditions: route oral; method in brief: as §1

SMILES | IC50 (Squalene synthase [2]) | inhibition in vivo at 10 mg/kg (Rattus norvegicus [1]) | further results
COc1cccc([C@H]2O[C@H](CC(=O)N3CCC(CC(=O)O)CC3)C(=O)N(CC(C)(C)COCOC(=O)C(C)(C)C)c3ccc(Cl)cc32)c1OC |  | 43% | IC50 (Squalene synthase [3]): 471 nM
CCCC(=O)OCC(C)(C)CN1C(=O)[C@@H](CC(=O)N2CCC(CC(=O)O)CC2)O[C@H](c2cccc(OC)c2OC)c2cc(Cl)ccc21 | 93 nM | 30% | 
COc1cccc([C@H]2O[C@H](CC(=O)N3CCC(CC(=O)O)CC3)C(=O)N(CC(C)(C)COC(=O)C(C)C)c3ccc(Cl)cc32)c1OC |  | 34% | IC50 (Squalene synthase [3]): 89 nM
CCC(=O)OCC(C)(C)CN1C(=O)[C@@H](CC(=O)N2CCC(CC(=O)O)CC2)O[C@H](c2cccc(OC)c2OC)c2cc(Cl)ccc21 | 87 nM | 40% | 
COc1cccc([C@H]2O[C@H](CC(=O)[O-])C(=O)N(CC(C)(C)C)c3ccc(Cl)cc32)c1OC.[Na+] |  |  | ED50 (Rattus norvegicus [7]): 3 mg/kg
COc1cccc([C@H]2O[C@H](CC(=O)N3CCC(C(=O)O)CC3)C(=O)N(CC(C)(C)CO)c3ccc(Cl)cc32)c1OC |  | 26% | 
COc1cccc([C@H]2O[C@H](CC(=O)N3CCC(CC(=O)O)CC3)C(=O)N(CC(C)(C)COC(C)=O)c3ccc(Cl)cc32)c1OC [LAPAQUISTAT ACETATE] | 78 nM | 81% | ED50 (Rattus norvegicus [4]): 2.9 mg/kg; inhibition in vivo at 1 mg/kg (Rattus norvegicus [5]): 31%; inhibition in vivo at 3 mg/kg (Rattus norvegicus [8]): 42%

Continued by falling IC50 (Squalene synthase [2]), values first:

IC50 (Squalene synthase [2]) | SMILES | inhibition in vivo at 10 mg/kg (Rattus norvegicus [1]) | further results
70 nM | COc1cccc([C@H]2O[C@H](CC(=O)N3CCC(CCCC(=O)O)CC3)C(=O)N(CC(C)(C)CO)c3ccc(Cl)cc32)c1OC | 87% | 
61 nM | COc1cccc([C@H]2O[C@H](CC(=O)N3CCC(CCC(=O)O)CC3)C(=O)N(CC(C)(C)CO)c3ccc(Cl)cc32)c1OC | 76% | 
45 nM | COc1cccc([C@H]2O[C@H](CC(=O)N3CCC(CC(=O)O)CC3)C(=O)N(CC(C)(C)CO)c3ccc(Cl)cc32)c1OC | 77% | Inhibition (Rattus norvegicus [1]; route oral, 10 mg/kg): 64%; ED50 (Rattus norvegicus [4]): 6.8 mg/kg; inhibition in vivo at 1 mg/kg (Rattus norvegicus [5]): 11%; inhibition in vivo at 3 mg/kg (Rattus norvegicus [6]): 20%
38 nM | COc1cccc([C@H]2O[C@H](CC(=O)NCCCCC(=O)O)C(=O)N(CC(C)(C)CO)c3ccc(Cl)cc32)c1OC | 50% | 
32 nM | COc1cccc([C@H]2O[C@H](CC(=O)NCCCC(=O)O)C(=O)N(CC(C)(C)CO)c3ccc(Cl)cc32)c1OC | 59% | 
28 nM | COc1cccc([C@H]2O[C@H](CC(=O)NC(CC(C)C)C(=O)O)C(=O)N(CC(C)(C)CO)c3ccc(Cl)cc32)c1OC (stereo partly specified) | 14% | 
21 nM | COc1cccc([C@H]2O[C@H](CC(=O)N[C@@H](C)C(=O)O)C(=O)N(CC(C)(C)CO)c3ccc(Cl)cc32)c1OC | 14% | 
18 nM | COc1cccc([C@H]2O[C@H](CC(=O)N(C)CC(=O)O)C(=O)N(CC(C)(C)CO)c3ccc(Cl)cc32)c1OC | -1% | 
18 nM | COc1cccc([C@H]2O[C@H](CC(=O)N[C@H](C)C(=O)O)C(=O)N(CC(C)(C)CO)c3ccc(Cl)cc32)c1OC | 31% | 
15 nM | COc1cccc([C@H]2O[C@H](CC(=O)NCCC(=O)O)C(=O)N(CC(C)(C)CO)c3ccc(Cl)cc32)c1OC | 19% | 
15 nM | COc1cccc([C@H]2O[C@H](CC(=O)NCC(=O)O)C(=O)N(CC(C)(C)CO)c3ccc(Cl)cc32)c1OC | 14% | 
